According to ChEMBL document CHEMBL4261518, “Side chain-functionalized aniline-derived ursolic acid derivatives as multidrug resistance reversers that block the nuclear factor-kappa B (NF-κB) pathway and cell proliferation” (Medchemcomm, 2017):

What was measured:
MGC-803 = test: Cytotoxicity against human MGC803 cells after 48 hrs by MTT assay; assay type: functional, cell-based; conditions: MGC-803, 48 h
In short: (§1)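 Cells grown overnight in DMEM + 10% FBS at 37 °C under 5% CO2, then given a range of compound concentrations for 48 h. MTT added for about 4 h, medium replaced by DMSO, absorbance read at 570/630 nm. IC50 reported as mean ± SD of five independent experiments.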

L02 = test: Cytotoxicity against human HL7702 cells after 48 hrs by MTT assay; assay type: cell-based; conditions: L02, 48 h; in short: as §1
[1] = Cytotoxicity against human SPCA2 cells after 48 hrs by MTT assay; assay type: functional, cell-based; conditions: SPCA2, 48 h; in short: as §1
NCI-H460 [2] = test: Cytotoxicity against human NCI-H460 cells after 48 hrs by MTT assay; assay type: functional, cell-based; conditions: NCI-H460, 48 h; in short: as §1
A549 = test: Cytotoxicity against human A549 cells after 48 hrs by MTT assay; assay type: functional, cell-based; conditions: A549, 48 h; in short: as §1
T-24 = test: Cytotoxicity against human T24 cells after 48 hrs by MTT assay; assay type: functional, cell-based; conditions: T-24, 48 h; in short: as §1
[3] = Inhibition of TNFalpha-induced NF-kB (unknown origin) activation expressed in human NCI-H460 cells after 7 hrs by luciferase reporter gene assay; assay type: cell-based; conditions: NCI-H460, 7 h
In short: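 NCI-H460 cells transiently co-transfected with pNF-κB-Luc reporter and pSV-β-galactosidase internal control by lipofectamine. Medium changed after 6 h, then 6 h further culture. TNF-α (15 ng ml–1) plus compound given together for 7 h. Luciferase ratio to TNF-α-only cells, corrected for non-TNF background and viability. IC50 from sigmoidal variable-slope fit.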

NCI-H460 [4] = test: Cytotoxicity against human NCI-H460 cells harboring pNF-kB-Luc assessed as reduction in cell viability after 7 hrs by MTT assay relative to control; set-up: concentration or dose not given beside the values; conditions: nci-h460, 7 h
[5] = Cytotoxicity against human HepG2/DOX cells after 48 hrs by MTT assay; assay type: functional, cell-based; in short: as §1
HepG2 = test: Cytotoxicity against human HepG2 cells after 48 hrs by MTT assay; assay type: functional, cell-based; conditions: HepG2, 48 h; in short: as §1
[6] = Cytotoxicity against human NCI-H460/DOX cells after 48 hrs by MTT assay; assay type: functional, cell-based; conditions: NCI-H460, 48 h; in short: as §1
[7] = Resistant factor, ratio of IC50 for human NCI-H460/DOX cells to IC50 for human NCI-H460 cells; assay type: functional

| IC50 [3] [µM] | Compound | IC50 (MGC-803) [µM] | IC50 (L02) [µM] | IC50 [1] [µM] | IC50 (NCI-H460 [2]) [µM] | IC50 (A549) [µM] | IC50 (T-24) [µM] | Activity (NCI-H460 [4]) [%] | IC50 [5] [µM] | IC50 (HepG2) [µM] | IC50 [6] [µM] | Ratio IC50 [7] |
| --- | --- | --- | --- | --- | --- | --- | --- | --- | --- | --- | --- | --- |
| > 20 | COc1ccc(NC(=O)[C@]23CC[C@@H](C)[C@H](C)[C@H]2C2=CC[C@@H]4[C@@]5(C)CCC(=O)C(C)(C)[C@@H]5CC[C@@]4(C)[C@]2(C)CC3)cc1OC | 32.5 | > 50 | 28.4 | 30.2 | 38.7 | 37.3 | < 5 |  |  |  |  |
| > 20 | C[C@H]1[C@H](C)CC[C@]2(C(=O)O)CC[C@]3(C)C(=CC[C@@H]4[C@@]5(C)CC[C@H](O)C(C)(C)[C@@H]5CC[C@]43C)[C@H]12 [URSOLIC ACID] | 27.6 | > 50 | 30.2 | 32.2 |  |  | < 5 |  |  |  |  |
| 16.2 | Cc1ccccc1NC(=O)COC(=O)[C@]12CC[C@@H](C)[C@H](C)[C@H]1C1=CC[C@@H]3[C@@]4(C)CCC(=O)C(C)(C)[C@@H]4CC[C@@]3(C)[C@]1(C)CC2 | 16.2 | > 50 | 18.7 | 14 | 16.2 | 17.8 | < 5 |  |  |  |  |
| 15.5 | C[C@H]1[C@H](C)CC[C@]2(C(=O)N3CCN(C)CC3)CC[C@]3(C)C(=CC[C@@H]4[C@@]5(C)CCC(=O)C(C)(C)[C@@H]5CC[C@]43C)[C@H]12 | 25.6 | > 50 | 22.4 | 19.2 | 23.4 | 27.2 | < 5 |  |  |  |  |
| 15.2 | Cc1ccc(NC(=O)[C@]23CC[C@@H](C)[C@H](C)[C@H]2C2=CC[C@@H]4[C@@]5(C)CCC(=O)C(C)(C)[C@@H]5CC[C@@]4(C)[C@]2(C)CC3)cc1C | 21.4 | > 50 | 22.5 | 19.4 | 20.9 | 24.6 | < 5 |  |  |  |  |

Second part, the compound before the results:

| Compound | IC50 [3] [µM] | IC50 (MGC-803) [µM] | IC50 (L02) [µM] | IC50 [1] [µM] | IC50 (NCI-H460 [2]) [µM] | IC50 (A549) [µM] | IC50 (T-24) [µM] | Activity (NCI-H460 [4]) [%] | IC50 [5] [µM] | IC50 (HepG2) [µM] | IC50 [6] [µM] | Ratio IC50 [7] |
| --- | --- | --- | --- | --- | --- | --- | --- | --- | --- | --- | --- | --- |
| Cc1cccc(NC(=O)[C@]23CC[C@@H](C)[C@H](C)[C@H]2C2=CC[C@@H]4[C@@]5(C)CCC(=O)C(C)(C)[C@@H]5CC[C@@]4(C)[C@]2(C)CC3)c1 |  | > 50 | > 50 | > 50 | > 50 | > 50 | > 50 |  |  |  |  |  |
| Cc1cccc(NC(=O)COC(=O)[C@]23CC[C@@H](C)[C@H](C)[C@H]2C2=CC[C@@H]4[C@@]5(C)CCC(=O)C(C)(C)[C@@H]5CC[C@@]4(C)[C@]2(C)CC3)c1 |  | > 50 | > 50 | > 50 | > 50 | > 50 | > 50 |  |  |  |  |  |
| COc1cccc2c1C(=O)c1c(O)c3c(c(O)c1C2=O)C[C@@](O)(C(=O)CO)C[C@@H]3O[C@H]1C[C@H](N)[C@H](O)[C@H](C)O1 [DOXORUBICIN] |  |  |  |  |  |  |  |  | > 50 | 6.91 | > 50 |  |
| COc1cccc(NC(=O)[C@]23CC[C@@H](C)[C@H](C)[C@H]2C2=CC[C@@H]4[C@@]5(C)CC[C@H](OC(C)=O)C(C)(C)[C@@H]5CC[C@@]4(C)[C@]2(C)CC3)c1 |  | > 50 | > 50 | > 50 | > 50 | > 50 | > 50 |  |  |  |  |  |
| CC(=O)O[C@H]1CC[C@]2(C)[C@H]3CC=C4[C@@H]5[C@@H](C)[C@H](C)CC[C@]5(C(=O)N5CCN(C)CC5)CC[C@@]4(C)[C@]3(C)CC[C@H]2C1(C)C | 4.8 | 21.6 | > 50 | 29.2 | 21.2 | 24.2 | 25.4 | < 5 | > 50 | 27 | 49.7 | 2.35 |
| CC[C@@]1(O)C(=O)OCc2c1cc1n(c2=O)Cc2cc3cc(O)ccc3nc2-1 [HYDROXYCAMPTOTHECIN] |  |  | 12.8 | 12.6 | 16.6 | 2.75 |  |  |  |  |  |  |
